Test results reported in ChEMBL document CHEMBL5696442, “Discovery of type II inhibitors of TGFβ-activated kinase 1 (TAK1) and mitogen-activated protein kinase kinase kinase kinase 2 (MAP4K2)” (J Med Chem, 2015).
Calls of active or inactive are those of the source. No cut-off for these calls is given here.

Tests used:
[1] = molecular target: Aurora kinase B (Homo sapiens) (UniProt Q96GD4); assay: Inhibition of AurB ATP labeling site in human Huh-7 cell lysate at 1 uM by KiNativ Profiling analysis relative to control; format: subcellular
[2] = molecular target: Serine/threonine-protein kinase 10 (Homo sapiens) (UniProt O94804); assay: Inhibition of LOK Lys2 labeling site harbouring IIHRDLKAGNVLMTLEGDIR in human Huh-7 cell lysate at 1 uM by KiNativ Profiling analysis relative to control; format: subcellular
[3] = molecular target: Serine/threonine-protein kinase 24 (Homo sapiens) (UniProt Q9Y6E0); assay: Inhibition of MST3 Lys2 labeling site harbouring IHRDIKAANVLLSEHGEVK in human Huh-7 cell lysate at 1 uM by KiNativ Profiling analysis relative to control; format: subcellular
[4] = molecular target: Serine/threonine-protein kinase WNK1 (Homo sapiens) (UniProt Q9H4A3); assay: Inhibition of Wnk1 ACT labeling site in human Huh-7 cell lysate at 1 uM by KiNativ Profiling analysis relative to control; format: subcellular
[5] = molecular target: Serine/threonine-protein kinase DCLK1 (Homo sapiens) (UniProt O15075); assay: Inhibition of DCAMKL1 (unknown origin) at 1 uM by Ambit Kinomescan binding assay relative to control
[6] = molecular target: cAMP-dependent protein kinase catalytic subunit beta (Homo sapiens) (UniProt P22694); assay: Inhibition of PKAC beta (unknown origin) at 1 uM by Ambit Kinomescan binding assay relative to control
[7] = molecular target: 5'-AMP-activated protein kinase catalytic subunit alpha-2 (Homo sapiens) (UniProt P54646); assay: Inhibition of AMPKa2 Lys1 labeling site in human A-375 cells at 0.5 uM by KiNativ Profiling analysis relative to control; format: cell-based
In short: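 Live A375 melanoma cells were treated with compound at 5 or 0.5 μM, then lysed. The lysates were labeled with a lysine-reactive ATP or ADP-biotin probe. Kinase protection from probe labeling was measured by KiNativ.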

[8] = molecular target: Mitogen-activated protein kinase kinase kinase 12 (Homo sapiens) (UniProt Q12852); assay: Inhibition of DLK (unknown origin) at 1 uM by Ambit Kinomescan binding assay relative to control
[9] = molecular target: Serine/threonine-protein kinase BRSK1 (Homo sapiens) (UniProt Q8TDC3); assay: Inhibition of BRSK1 (unknown origin) at 1 uM by Ambit Kinomescan binding assay relative to control; values are per cent of control
[10] = molecular target: Ephrin type-A receptor 3 (Homo sapiens) (UniProt P29320); assay: Inhibition of EPHA3 (unknown origin) at 1 uM by Ambit Kinomescan binding assay relative to control; values are per cent of control
[11] = molecular target: Serine/threonine-protein kinase 4 (Homo sapiens) (UniProt Q13043); assay: Inhibition of MST1 Lys2 labeling site harbouring DIKAGNILLNTEGHAK in human A-375 cells at 5 uM by KiNativ Profiling analysis relative to control
[12] = molecular target: Calcium/calmodulin-dependent protein kinase type II subunit beta (Homo sapiens) (UniProt Q13554); assay: Inhibition of CAMK2B (unknown origin) at 10 uM by Ambit Kinomescan binding assay
[13] = molecular target: Mitogen-activated protein kinase 7 (Homo sapiens) (UniProt Q13164); assay: Inhibition of ERK5 (unknown origin) at 10 uM by Ambit Kinomescan binding assay
[14] = molecular target: Testis-specific serine/threonine-protein kinase 1 (Homo sapiens) (UniProt Q9BXA7); assay: Inhibition of TSSK1B (unknown origin) at 10 uM by Ambit Kinomescan binding assay
[15] = molecular target: Rho-associated protein kinase 2 (Homo sapiens) (UniProt O75116); assay: Inhibition of ROCK2 Lys2 labeling site in human A-375 cells at 0.05 uM by KiNativ Profiling analysis relative to control; format: cell-based
[16] = molecular target: T1, Serine/threonine-protein kinase ULK3 (Homo sapiens) (UniProt Q6PHR2); assay: Inhibition of ULK3 Lys2 labeling site in human A-375 cells at 0.05 uM by KiNativ Profiling analysis relative to control; format: cell-based
T1 sequence (whole entry): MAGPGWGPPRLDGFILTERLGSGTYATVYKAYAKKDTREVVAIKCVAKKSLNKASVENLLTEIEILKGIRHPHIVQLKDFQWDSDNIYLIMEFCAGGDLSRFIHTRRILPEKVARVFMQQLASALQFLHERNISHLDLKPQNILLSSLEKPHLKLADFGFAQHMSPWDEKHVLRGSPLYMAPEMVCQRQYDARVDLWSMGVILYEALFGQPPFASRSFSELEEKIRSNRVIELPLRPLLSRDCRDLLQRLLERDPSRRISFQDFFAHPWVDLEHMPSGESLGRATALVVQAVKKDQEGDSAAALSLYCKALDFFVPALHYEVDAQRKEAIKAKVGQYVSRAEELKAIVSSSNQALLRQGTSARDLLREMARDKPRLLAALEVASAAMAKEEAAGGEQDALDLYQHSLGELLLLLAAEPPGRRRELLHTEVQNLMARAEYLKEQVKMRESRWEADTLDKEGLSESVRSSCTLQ

[17] = molecular target: Calcium/calmodulin-dependent protein kinase type II subunit gamma (Homo sapiens) (UniProt Q13555); assay: Inhibition of CAMK2g K1 labeling site harbouring KTSTQEYAAKIINTK in human Huh-7 cells at 10 uM by KiNativ Profiling analysis relative to control; format: cell-based
[18] = molecular target: Tyrosine-protein kinase Yes (Homo sapiens) (UniProt P07947); assay: Inhibition of YES ACT labeling site in human Huh-7 cells at 1 uM by KiNativ Profiling analysis relative to control; format: cell-based
[19] = molecular target: Cyclin-dependent kinase 14 (Homo sapiens) (UniProt O94921); assay: Inhibition of PFTAIRE1 Lys1 labeling site in human A-375 cells at 0.05 uM by KiNativ Profiling analysis relative to control

Serine/threonine-protein kinase 4 (Homo sapiens), sequence (Q13043 whole entry, looked up): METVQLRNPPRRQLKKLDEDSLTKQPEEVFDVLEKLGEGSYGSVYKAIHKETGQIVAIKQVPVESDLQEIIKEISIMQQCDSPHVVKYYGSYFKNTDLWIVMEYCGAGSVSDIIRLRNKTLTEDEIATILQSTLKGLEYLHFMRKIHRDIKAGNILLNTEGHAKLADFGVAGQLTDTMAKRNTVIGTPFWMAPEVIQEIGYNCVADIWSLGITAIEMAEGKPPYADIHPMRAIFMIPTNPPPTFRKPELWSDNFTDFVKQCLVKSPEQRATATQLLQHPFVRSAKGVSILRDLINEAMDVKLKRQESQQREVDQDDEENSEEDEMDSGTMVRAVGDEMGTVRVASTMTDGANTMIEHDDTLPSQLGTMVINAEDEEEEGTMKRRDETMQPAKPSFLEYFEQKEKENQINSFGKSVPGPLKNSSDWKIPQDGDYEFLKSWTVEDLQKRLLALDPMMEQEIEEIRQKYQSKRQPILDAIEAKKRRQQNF
Serine/threonine-protein kinase WNK1 (Homo sapiens), sequence (Q9H4A3 whole entry, looked up): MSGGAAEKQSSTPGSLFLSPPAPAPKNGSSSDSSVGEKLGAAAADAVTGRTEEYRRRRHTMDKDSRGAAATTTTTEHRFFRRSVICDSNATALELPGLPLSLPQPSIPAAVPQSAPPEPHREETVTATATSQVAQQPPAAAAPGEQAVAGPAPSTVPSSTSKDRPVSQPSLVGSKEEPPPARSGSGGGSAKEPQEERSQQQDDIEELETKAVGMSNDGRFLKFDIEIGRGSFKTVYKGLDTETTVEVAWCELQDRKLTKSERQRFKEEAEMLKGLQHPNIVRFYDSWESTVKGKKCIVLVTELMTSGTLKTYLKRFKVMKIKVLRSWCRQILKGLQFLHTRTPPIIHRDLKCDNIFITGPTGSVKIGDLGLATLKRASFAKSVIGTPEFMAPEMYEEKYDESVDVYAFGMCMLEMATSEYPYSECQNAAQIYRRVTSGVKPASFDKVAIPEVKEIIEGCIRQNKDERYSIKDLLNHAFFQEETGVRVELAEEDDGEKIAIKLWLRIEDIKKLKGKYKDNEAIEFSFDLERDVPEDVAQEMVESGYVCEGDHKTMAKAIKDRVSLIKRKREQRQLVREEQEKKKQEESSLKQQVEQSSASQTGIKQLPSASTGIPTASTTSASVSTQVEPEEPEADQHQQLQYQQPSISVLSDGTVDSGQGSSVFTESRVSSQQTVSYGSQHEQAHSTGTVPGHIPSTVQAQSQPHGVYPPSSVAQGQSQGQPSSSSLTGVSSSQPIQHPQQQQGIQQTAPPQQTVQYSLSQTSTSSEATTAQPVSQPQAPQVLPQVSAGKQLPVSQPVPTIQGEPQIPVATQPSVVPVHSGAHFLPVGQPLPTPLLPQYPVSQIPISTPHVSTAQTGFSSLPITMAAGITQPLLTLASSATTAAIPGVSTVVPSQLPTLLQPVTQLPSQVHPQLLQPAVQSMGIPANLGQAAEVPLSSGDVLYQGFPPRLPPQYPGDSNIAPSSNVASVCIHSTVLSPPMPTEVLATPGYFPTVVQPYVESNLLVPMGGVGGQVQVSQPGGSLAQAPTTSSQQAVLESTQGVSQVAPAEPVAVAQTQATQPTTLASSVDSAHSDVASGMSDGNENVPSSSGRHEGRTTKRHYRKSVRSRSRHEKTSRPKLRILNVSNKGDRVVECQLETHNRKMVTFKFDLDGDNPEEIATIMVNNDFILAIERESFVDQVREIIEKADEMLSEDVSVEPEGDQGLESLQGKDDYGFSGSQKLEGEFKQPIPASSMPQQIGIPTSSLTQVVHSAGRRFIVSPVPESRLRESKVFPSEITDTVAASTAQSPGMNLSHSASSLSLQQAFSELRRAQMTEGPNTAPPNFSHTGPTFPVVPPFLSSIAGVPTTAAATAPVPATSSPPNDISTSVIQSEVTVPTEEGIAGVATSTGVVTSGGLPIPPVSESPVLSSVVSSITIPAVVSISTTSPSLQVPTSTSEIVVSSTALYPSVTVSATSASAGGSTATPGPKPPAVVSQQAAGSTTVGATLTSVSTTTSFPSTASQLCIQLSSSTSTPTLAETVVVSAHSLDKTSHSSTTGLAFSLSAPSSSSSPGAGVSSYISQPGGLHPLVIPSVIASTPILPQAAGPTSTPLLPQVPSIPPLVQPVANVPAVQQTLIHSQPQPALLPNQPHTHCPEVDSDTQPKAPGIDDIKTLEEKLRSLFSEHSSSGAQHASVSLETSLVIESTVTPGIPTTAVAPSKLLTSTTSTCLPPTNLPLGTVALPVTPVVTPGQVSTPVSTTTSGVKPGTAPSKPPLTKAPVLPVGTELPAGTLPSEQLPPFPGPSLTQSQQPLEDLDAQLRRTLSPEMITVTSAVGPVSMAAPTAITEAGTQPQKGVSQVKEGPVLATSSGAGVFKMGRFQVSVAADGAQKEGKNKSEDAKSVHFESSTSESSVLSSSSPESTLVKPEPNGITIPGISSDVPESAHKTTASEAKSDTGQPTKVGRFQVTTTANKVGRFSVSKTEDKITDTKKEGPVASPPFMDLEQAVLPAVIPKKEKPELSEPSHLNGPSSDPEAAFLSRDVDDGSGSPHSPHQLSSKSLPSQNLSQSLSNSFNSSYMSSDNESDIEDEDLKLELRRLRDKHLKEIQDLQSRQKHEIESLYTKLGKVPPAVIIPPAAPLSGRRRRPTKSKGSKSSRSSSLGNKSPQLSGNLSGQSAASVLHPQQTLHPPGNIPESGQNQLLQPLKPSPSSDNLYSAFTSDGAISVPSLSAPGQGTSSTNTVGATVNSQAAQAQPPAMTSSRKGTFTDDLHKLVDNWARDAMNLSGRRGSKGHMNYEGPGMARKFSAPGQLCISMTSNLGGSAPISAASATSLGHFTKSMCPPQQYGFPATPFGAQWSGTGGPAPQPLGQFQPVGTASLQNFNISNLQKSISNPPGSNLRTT
Mitogen-activated protein kinase kinase kinase 12 (Homo sapiens), sequence (Q12852 whole entry, looked up): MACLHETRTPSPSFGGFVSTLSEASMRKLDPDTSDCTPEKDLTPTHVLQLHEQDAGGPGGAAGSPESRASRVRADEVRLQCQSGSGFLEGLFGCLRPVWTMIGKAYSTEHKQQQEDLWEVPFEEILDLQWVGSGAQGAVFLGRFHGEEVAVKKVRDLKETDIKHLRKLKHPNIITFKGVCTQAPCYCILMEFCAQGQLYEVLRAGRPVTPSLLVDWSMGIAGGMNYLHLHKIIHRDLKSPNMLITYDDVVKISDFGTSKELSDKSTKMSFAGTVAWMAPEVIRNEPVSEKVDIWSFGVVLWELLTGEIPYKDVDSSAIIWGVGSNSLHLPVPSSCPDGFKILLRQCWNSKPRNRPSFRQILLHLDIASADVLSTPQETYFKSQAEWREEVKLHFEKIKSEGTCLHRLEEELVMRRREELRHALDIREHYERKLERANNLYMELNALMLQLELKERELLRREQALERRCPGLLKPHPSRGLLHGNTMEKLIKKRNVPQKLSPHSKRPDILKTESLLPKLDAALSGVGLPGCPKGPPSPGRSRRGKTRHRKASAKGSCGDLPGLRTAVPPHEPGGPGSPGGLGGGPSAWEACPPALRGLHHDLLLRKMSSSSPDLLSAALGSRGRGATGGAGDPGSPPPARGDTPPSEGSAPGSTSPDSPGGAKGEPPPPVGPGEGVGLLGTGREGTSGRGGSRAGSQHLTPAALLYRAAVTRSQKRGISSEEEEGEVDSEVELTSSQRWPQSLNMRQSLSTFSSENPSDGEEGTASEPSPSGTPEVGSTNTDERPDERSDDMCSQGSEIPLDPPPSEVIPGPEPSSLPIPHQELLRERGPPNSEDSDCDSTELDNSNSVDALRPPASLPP
Serine/threonine-protein kinase BRSK1 (Homo sapiens), sequence (Q8TDC3 whole entry): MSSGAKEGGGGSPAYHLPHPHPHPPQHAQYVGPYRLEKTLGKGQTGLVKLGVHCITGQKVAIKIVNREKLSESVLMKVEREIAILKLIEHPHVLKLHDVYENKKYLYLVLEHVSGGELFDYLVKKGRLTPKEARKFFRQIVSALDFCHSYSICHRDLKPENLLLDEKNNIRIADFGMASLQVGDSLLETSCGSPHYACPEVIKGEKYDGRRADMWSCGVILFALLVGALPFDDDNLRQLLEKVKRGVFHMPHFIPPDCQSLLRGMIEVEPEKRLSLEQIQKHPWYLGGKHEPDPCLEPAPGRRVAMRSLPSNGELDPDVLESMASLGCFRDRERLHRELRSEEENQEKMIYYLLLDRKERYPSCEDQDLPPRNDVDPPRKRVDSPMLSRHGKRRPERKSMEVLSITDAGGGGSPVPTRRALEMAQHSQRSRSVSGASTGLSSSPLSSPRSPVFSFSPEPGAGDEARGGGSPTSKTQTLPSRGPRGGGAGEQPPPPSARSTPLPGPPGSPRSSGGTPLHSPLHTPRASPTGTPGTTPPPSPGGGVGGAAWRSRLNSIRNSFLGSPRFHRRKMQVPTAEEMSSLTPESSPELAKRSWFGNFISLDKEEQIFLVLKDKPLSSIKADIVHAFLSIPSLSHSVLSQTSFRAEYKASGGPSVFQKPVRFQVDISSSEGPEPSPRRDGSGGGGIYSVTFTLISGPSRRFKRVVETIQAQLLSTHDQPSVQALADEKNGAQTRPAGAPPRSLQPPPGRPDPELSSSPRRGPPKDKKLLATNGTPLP
Calcium/calmodulin-dependent protein kinase type II subunit gamma (Homo sapiens), sequence (Q13555 whole entry): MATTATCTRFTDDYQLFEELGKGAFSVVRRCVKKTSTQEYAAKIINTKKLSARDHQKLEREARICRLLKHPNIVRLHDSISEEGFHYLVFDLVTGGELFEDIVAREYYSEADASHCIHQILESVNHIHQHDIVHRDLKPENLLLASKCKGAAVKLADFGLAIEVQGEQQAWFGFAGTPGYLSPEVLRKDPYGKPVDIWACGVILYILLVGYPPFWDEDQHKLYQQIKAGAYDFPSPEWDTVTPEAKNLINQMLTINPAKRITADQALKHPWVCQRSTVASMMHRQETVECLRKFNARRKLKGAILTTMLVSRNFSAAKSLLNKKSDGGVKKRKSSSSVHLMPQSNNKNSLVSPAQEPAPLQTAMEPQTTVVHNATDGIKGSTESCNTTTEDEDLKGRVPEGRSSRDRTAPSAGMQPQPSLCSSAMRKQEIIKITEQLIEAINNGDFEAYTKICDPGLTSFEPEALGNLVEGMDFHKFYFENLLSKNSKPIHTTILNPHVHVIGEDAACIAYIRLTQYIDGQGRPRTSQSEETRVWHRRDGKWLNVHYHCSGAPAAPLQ

`CNc1cc(Oc2cc(C(=O)Nc3cc(N4CCN(C)CC4)cc(C(F)(F)F)c3)ccc2C)ncn1` showed an inhibition [1] of 2.5%, an inhibition [2] of 12.3% and an inhibition [3] of 15.9%. For the same compound, the inhibition [4] was -6.9%.
Work on `CCN1CCN(Cc2ccc(NC(=O)c3ccc(C)c(/C=C/c4cnc5[nH]ccc5c4OC)c3)cc2C(F)(F)F)CC1` yielded an inhibition [5] of 100%, an inhibition [6] of 76% and an inhibition [7] of 20.3%. For the same compound, the inhibition [8] was 74%, the residual activity [9] was 83% and the residual activity [10] was 5.7%. For the same compound, the inhibition [11] was 14.1%.
For `CCN1CCN(Cc2ccc(NC(=O)c3ccc(C)c(Oc4ccnc5[nH]ccc45)c3)cc2C(F)(F)F)CC1`, the inhibition [12] was “inactive”, the inhibition [13] was “inactive” and the inhibition [14] was “inactive”. For the same compound, the inhibition [15] was 6%, the inhibition [16] was 6.7% and the inhibition [17] was 6.1%. The inhibition [18] was -0.3% and the inhibition [19] was 8.3%.
